Assay results as given in ChEMBL document CHEMBL2346499, “Small molecule modulators of Wnt/β-catenin signaling” (Bioorg Med Chem Lett, 2013).
The source made the active and inactive calls. The calls are words filed in the database; no cut-off is given here.

Test system: not listed separately
Test: Induction of Wnt3A/beta-catenin signaling in HEK293 cells after 8 hrs by TOPflash reporter assay
Assay type: cell-based
Details: Homo sapiens
Summary of the method: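 HEK293 cells carrying TOPflash reporter, treated with or without Wnt3A conditioned medium (5% as reference sample) plus compound at the indicated concentrations for 8 hrs; luciferase read as relative luciferase units; significance versus Wnt3A-only sample by t test.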
With `O=C(Nc1ccc(NS(=O)(=O)c2ccc(Cl)cc2)cc1Cl)c1cc(Cl)ccc1O` the Activity was “Dose-dependent effect”.

Biological target: Frizzled-1 (Homo sapiens) (UniProt Q9UP38)
Sequence (Q9UP38 70-647 limits assumed): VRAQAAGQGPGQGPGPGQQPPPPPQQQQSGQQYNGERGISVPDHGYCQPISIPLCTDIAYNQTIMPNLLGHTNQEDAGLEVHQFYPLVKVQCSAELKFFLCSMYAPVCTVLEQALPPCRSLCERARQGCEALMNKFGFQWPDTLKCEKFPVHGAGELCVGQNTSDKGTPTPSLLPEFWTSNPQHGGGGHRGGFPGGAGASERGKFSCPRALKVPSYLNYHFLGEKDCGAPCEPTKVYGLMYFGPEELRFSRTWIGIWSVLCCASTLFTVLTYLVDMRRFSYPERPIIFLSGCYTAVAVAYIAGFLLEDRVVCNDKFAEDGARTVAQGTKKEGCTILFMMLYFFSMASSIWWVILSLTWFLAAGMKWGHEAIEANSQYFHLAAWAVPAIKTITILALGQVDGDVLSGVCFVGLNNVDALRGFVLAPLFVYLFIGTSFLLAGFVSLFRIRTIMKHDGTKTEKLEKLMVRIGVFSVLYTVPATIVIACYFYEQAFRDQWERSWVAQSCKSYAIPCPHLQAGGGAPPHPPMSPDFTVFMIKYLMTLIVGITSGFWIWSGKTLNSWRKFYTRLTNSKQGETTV
Test: Induction of internalization of Frizzled1-GFP (unknown origin) expressed in human U2OS cells at 12.5 uM after 6 hrs by confocal microscopy
Assay type: cell-based
Details: not given
In the case of `O=C(Nc1ccccc1[N+](=O)[O-])c1cc(Cl)ccc1O`, the Activity is reported as “inactive”.
For `O=C(Nc1ccc(Oc2ccc(Cl)cc2)c(Cl)c1)c1cc(I)cc(I)c1O`, the Activity was “inactive”.
With `COc1cc([N+](=O)[O-])ccc1NC(=O)c1cc(Cl)ccc1O` the Activity was “Active”.
For `O=C(Nc1ccc(NS(=O)(=O)c2ccc(Cl)cc2)cc1Cl)c1cc(Cl)ccc1O`, the Activity was “inactive”.
For `[N-]=[N+]=Nc1ccc(NC(=O)c2cc(Cl)ccc2O)c(Cl)c1`, the Activity was “Active”.
For `O=C(Nc1ccc([N+](=O)[O-])cc1Br)c1ccccc1O`, the Activity was “Active”.
In the case of `O=C(Nc1ccc([N+](=O)[O-])cc1Cl)c1cccc(Cl)c1`, the Activity is reported as “inactive”.
For `O=C(Nc1ccc([N+](=O)[O-])cc1)c1cc(Br)ccc1O`, the Activity was “Active”.
In the case of `O=C(Nc1ccc([N+](=O)[O-])cc1Cl)c1cc(Br)ccc1O`, the Activity is reported as “Active”.
With `O=C(Nc1cc(Cl)cc(Cl)c1O)c1c(O)c(Cl)cc(Cl)c1Cl` the Activity was “inactive”.
With `[N-]=[N+]=NCCOCCOCCOc1cc([N+](=O)[O-])ccc1NC(=O)c1cc(Cl)ccc1O` the Activity was “Active”.
For `O=C(Nc1ccc(Br)cc1)c1cc(Br)cc(Br)c1O`, the Activity was “inactive”.
With `Cc1cc(C(C#N)c2ccc(Cl)cc2)c(Cl)cc1NC(=O)c1cc(I)cc(I)c1O` (stereo not given) the Activity was “inactive”.
For `O=C(Nc1ccc([N+](=O)[O-])cc1)c1cc(Cl)ccc1O`, the Activity was “Active”.
For `COc1ccc(Cl)cc1C(=O)Nc1ccc([N+](=O)[O-])cc1Cl`, the Activity was “inactive”.
In the case of `Nc1ccc(NC(=O)c2cc(Cl)ccc2O)c(Cl)c1`, the Activity is reported as “inactive”.
For `O=C(Nc1ccc([N+](=O)[O-])cc1Cl)c1ccccc1O`, the Activity was “Active”.
With `O=C(Nc1cccc([N+](=O)[O-])c1)c1cc(Cl)ccc1O` the Activity was “inactive”.
For `O=C(Nc1ccc([N+](=O)[O-])cc1Cl)c1cc(Cl)ccc1O` [NICLOSAMIDE], the Activity was “Active”.
